Source: PubChem (The Scripps Research Institute Molecular Screening Center)
This is a sample that favours compounds with a hit; in the whole collection about 4.6% have one here.
GPR7 antag: antagonists of human GPR7 (neuropeptides B/W receptor 1); inhibition, % at 4.4 µM; GPR7-expressing cells, fluorescence antagonist assay; 1.1% of 290,000 active; AID 1861; P48145; in the data active = inhibition above about 16%, passing the limit was not always enough;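 note: cells stimulated with the agonist NPW; 0% = agonist with vehicle and 100% = vehicle without agonist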
Target sequence (P48145 whole entry, looked up): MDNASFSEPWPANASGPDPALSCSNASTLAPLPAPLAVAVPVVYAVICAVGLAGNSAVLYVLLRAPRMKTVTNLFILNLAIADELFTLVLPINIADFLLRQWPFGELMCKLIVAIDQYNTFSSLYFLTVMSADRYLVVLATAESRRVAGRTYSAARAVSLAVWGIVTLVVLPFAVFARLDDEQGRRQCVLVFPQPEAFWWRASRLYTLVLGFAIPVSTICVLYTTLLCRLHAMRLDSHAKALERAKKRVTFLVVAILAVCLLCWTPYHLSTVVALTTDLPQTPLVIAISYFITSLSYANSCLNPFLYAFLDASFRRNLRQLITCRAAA
TAAR1 antagonist: antagonists of human TAAR1. CHO RD-HGA16 TAAR1, Fluo-8 calcium fluorescence, antagonist. inhibition, % at 3 µM. 1.5% of 360,000 active. AID 624466;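 active = inhibition above a per-plate cutoff, the mean inhibition of test compounds on that plate plus 3 SD, cut at about 49% in these data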;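 note: 0% = DMSO plus EC80 beta-PEA response and 100% = DMSO alone without agonist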
Target sequence (Q96RJ0 whole entry, looked up): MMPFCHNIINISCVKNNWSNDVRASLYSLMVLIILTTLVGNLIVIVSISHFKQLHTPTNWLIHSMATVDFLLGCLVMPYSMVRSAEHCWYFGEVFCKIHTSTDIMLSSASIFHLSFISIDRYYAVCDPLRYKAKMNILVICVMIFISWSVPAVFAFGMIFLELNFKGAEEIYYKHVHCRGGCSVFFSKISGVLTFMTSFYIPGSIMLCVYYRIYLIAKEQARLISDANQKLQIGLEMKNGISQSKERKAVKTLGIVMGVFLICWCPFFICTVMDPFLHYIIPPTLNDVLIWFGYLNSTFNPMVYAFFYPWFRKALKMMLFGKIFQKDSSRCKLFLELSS
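Test system – hTAAR1-expressing CHO RD-HGA16 cells, Gα16-coupled · Reagent – β-PEA at EC80 concentration, post-compound challenge · Compound dosing – 3 µM, single point · Timing – 140 s kinetic read after compound, 140 s after agonist · Detection – Fluo-8 intracellular calcium dye fluorescence, real-time kinetic reads · Control set – DMSO and EC80 PEA controls · Repeats – n of 1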
TAAR1 agonist: agonists of human TAAR1. AID 624467. 0.99% of 360,000 active. Q96RJ0. activation, % at 3 µM. CHO RD-HGA16 TAAR1, Fluo-8 calcium fluorescence; vehicle wells 0%, saturating PEA agonist 100%;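 active = activation above the mean activation of all test compounds in the run plus 3 SD, cut at about 38% in these data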
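Assay system – CHO-derived RD-HGA16 cells with stable Gα16 and human TAAR1 · Compound dosing – one-point dosing at 3 µM (nominal) · Incubation – 17-24 h seeding, 75 min 37 °C dye, 30 min RT · Measured by – kinetic Fluo-8 calcium fluorescence · Control set – DMSO vehicle as 0%, PEA at EC100 as 100% · Repeats – single well for each compound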
OX1R antag-1: antagonists of human orexin 1 receptor (OX1R). 1.8% of 330,000 active. O43613. inhibition, % at 6.6 µM. OX1R-expressing cells, FRET antagonist read-out. AID 485270; in the data active = inhibition mostly above about 38%, no sharp cut-off; inactive = mostly below about 40%;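 note: 0% = agonist challenge alone and 100% = reference antagonist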
OX1R antag-2: human HCRTR1 antagonism; inhibition, % at 5 µM; O43613; AID 434989; CHO/OX1R cells, Fluo-8 calcium fluorescence, orexin A; 0.43% of 330,000 active;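 active = inhibition above its plate's threshold, mean inhibition of all tested compounds on the plate plus 3 SD, cut at about 37% in these data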;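 note: 0% = orexin A challenge wells and 100% = SB-334867-A antagonist wells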
CHO parental Ca: counter-screen for OX1R antagonists: effect in parental CHO cells; 0.63% of 330,000 active; parental CHO-K1, ATP-induced calcium, Fluo-8 fluorescence; inhibition, % at 5.6 µM;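 active = inhibition above that plate's mean sample inhibition plus 3 SD, cut at about 26% in these data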;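 note: 0% = ATP-challenged DMSO wells and 100% = DMSO wells without ATP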
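Test system: untransfected parental CHO cell line; also added: ATP stimulus; dosing: 5.6 µM, single dose; signal: calcium-sensitive Fluo-8 fluorescence; measure: percent inhibition of ATP-evoked calcium rise, normalized to controls; benchmarks: low control ATP plus DMSO, high control DMSO only; replication: one well per compound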
Active calls of the source: *; · = no result given.

SMILES	GPR7 antag	TAAR1 antagonist	TAAR1 agonist	OX1R antag-1	OX1R antag-2	CHO parental Ca
O=C1NC(Cc2ccccc2)c2nc3ccc(Cl)cc3c(=O)n2-c2cc3ccccc3cc21 (stereo not given)	·	-9.6	0.2	·	·	·
CCOC(=O)c1c(-c2ccccc2)oc2ccc(OCC)cc12	-12.9	-14.9	4.3	14.2	-40.3	-27.7
COc1ccccc1C(=O)NC(=O)COC(=O)c1cnccn1	·	-16.9	3.0	·	·	·
COc1ccc(C(=O)NCC(=O)OCc2ccc([N+](=O)[O-])cc2)cc1	-3.5	8.2	6.2	18.9	-18.6	-6.7
Cc1nc(Nc2ccc(Cl)c(Cl)c2)sc1C(=O)Nc1ccccc1	-9.5	34.3	7.1	69.0*	-15.7	8.4
CC(=O)c1c(C)[nH]c(C(=O)OCC(=O)Nc2ccc(C)cc2[N+](=O)[O-])c1C	-4.3	23.6	11.9	39.1	10.1	45.3*
CCOc1cc(/C=C2\CCCc3c2nc2ccccc2c3C(=O)O)ccc1OC	-8.0	14.8	59.0*	133.2*	31.8	29.3
Cc1nc(SCc2nc3ccccc3[nH]2)c2oc3ccccc3c2n1	-1.5	16.3	12.5	79.4*	-8.5	-33.0
CNC(=S)N1CCN(c2ccc([N+](=O)[O-])cc2)CC1	2.7	5.6	6.0	25.9	0.1	4.3
COc1cc(NC(=O)c2cccc3c2C(=O)N(C2CCCCC2)C3)cc(OC)c1OC	9.3	52.9*	1.7	20.5	-10.3	-28.5
COc1ccccc1CNC(=O)C(NS(=O)(=O)c1cccc2nsnc12)C(C)C (stereo not given)	-6.7	-21.5	-1.4	76.2*	-8.8	-18.0
Cc1ccccc1CSc1nnc(C)c(=O)[nH]1	17.4*	-41.1	6.3	17.1	-7.8	0.3
CCOc1ccc(S(=O)(=O)Nc2nc3ccccc3nc2Cl)cc1	0.2	0.4	-0.4	22.4	-6.1	-11.7
COc1ccc(NC(=O)Nc2ccc3c(c2)N(C)C(=O)CS3)cc1Cl	-8.5	63.0*	25.1	46.5	44.5	31.4*
Cn1ncc2c(N3CCC(Cc4ccccc4)CC3)ncnc21	-11.5	17.8	2.7	57.6*	-5.6	14.9
O=C(CNC(=O)c1cc(Cl)cc([N+](=O)[O-])c1)OCC(=O)N1CCCCC1	·	-0.5	-0.1	40.9*	-6.5	-16.8
Cc1cc(C)cc(NC(=S)/C(=C(\[O-])c2ccc(Cl)cc2Cl)[n+]2ccccc2)c1	16.1*	2.9	-1.1	6.2	-26.6	-12.4
O=C(NCc1cc(C(F)(F)F)ccc1Cl)c1cccc2c1C(=O)c1ccc(N3CCCCC3)cc1S2(=O)=O	·	35.6	8.9	7.5	-15.9	-31.7
Cc1ccc(NC(=O)Nc2ccc(F)c(Cl)c2)cc1	28.9*	-4.3	8.2	37.6	8.0	68.7*
CC1=NOC(=O)/C1=C\c1ccc(-c2ccc(Br)cc2)o1	-18.8	67.4*	35.1	·	·	·
CN(C)c1ccccc1C(=O)N1CCC(n2nccc2NC(=O)C2CC2)CC1	-2.5	-19.8	1.8	5.5	-13.0	-0.9
Cc1cc(C)n(S(=O)(=O)c2ccc(C)c(C)c2C)n1	-5.9	-7.6	-1.2	19.0	-18.7	-18.4
CCC(=O)c1ccc(OCC(=O)Nc2cccc(S(=O)(=O)N(C)c3ccccc3)c2)cc1	·	76.4*	15.6	26.8*	77.0*	43.6*
O=C(O)c1cccc(NC2=C(N3CCOCC3)C(=O)c3ccccc3C2=O)c1	-17.5	2.6	0.5	23.6	11.6	2.8
Cc1ccccc1-c1cc(C(=O)NCc2cccc(C(F)(F)F)c2)n(CC2CC(c3cccnc3)=NO2)n1 (stereo not given)	·	54.5*	12.7	6.8	-7.0	-15.5
SMILES	GPR7 antag	TAAR1 antagonist	TAAR1 agonist	OX1R antag-1	OX1R antag-2	CHO parental Ca
O=C1/C(=C\c2ccc([N+](=O)[O-])cc2)CCc2ccccc21	-10.0	-28.8	0.4	8.6	-3.4	-8.8
Cc1cccc(CN2CCN([C@H]3CS(=O)(=O)N[C@@H]3COCc3ccccc3)CC2)c1	·	-10.5	5.0	·	·	·
C[C@H](CO)N1C[C@H](C)[C@H](CN(C)C(=O)Nc2ccnc(N3CCOCC3)c2)OCc2cnnn2CCCC1=O	·	5.9	0.7	·	·	·
O=C(NCCN1C(=O)S/C(=C\c2ccccc2F)C1=O)C1CC(=O)N(Cc2ccccc2)C1 (stereo not given)	·	54.3*	27.0	18.8	-6.9	-26.0
CCCCN(C=O)c1c(CC)nc2c(OCc3cccc(Cl)c3)cccn12	·	-33.2	-2.9	·	·	·
O=C(O)CC1(CC(=O)Nc2cc(C(F)(F)F)cc(C(F)(F)F)c2)CCCCC1	-4.1	-30.1	2.4	41.9*	2.0	-2.0
Oc1ccc(C[C@@H]2CNCCN2CCCCC2CCCCC2)cc1	·	2.8	43.0*	4.8	-4.3	19.6
Cc1cccn2c(=O)c3cc(C(=O)NCCN4CCOCC4)c(=N)n(Cc4ccc(F)cc4)c3nc12	-8.6	-10.0	-1.5	40.4*	-15.8	-16.6
CC(C)NC(=O)c1ccc2c(=O)n(CC3CCCO3)c(=S)[nH]c2c1 (stereo not given)	17.4*	-10.7	1.1	7.7	-11.8	-5.5
CCC(C)NC(=O)COC(=O)c1cc([N+](=O)[O-])ccc1Sc1nc(C)cs1 (stereo not given)	-2.0	16.7	-1.6	54.4*	-19.1	-15.0
COCCn1c(SCC(=O)N2CCCCC2)nc2c(c1=O)SCC2	-12.5	-11.5	-1.2	8.6	-18.7	-9.7
CCOP(=O)(OCC)C(Nc1ccc(OC)cc1)c1ccco1 (stereo not given)	-7.4	-12.8	7.8	3.5	-18.8	0.1
O=C(N[C@H](C(=O)N1CCC[C@H]1C(=O)NC1CCCC1)c1ccccc1)c1ccc(Cl)cc1Cl	·	-30.2	5.3	·	·	·
COc1ccc(Cl)cc1N1C(=O)C2CCCN2C1c1ccc(F)c(F)c1 (stereo not given)	16.4*	-24.1	-1.9	10.0	-15.6	-27.0
O=C1c2cccc3cc([N+](=O)[O-])cc(c23)C(=O)N1c1ccccc1O	13.8	-3.0	9.4	43.5*	-21.5	-9.4
COc1ccc(-n2c(=S)[nH]c3cc(C(=O)Nc4cc(C(N)=O)ccc4OC)ccc3c2=O)c(OC)c1	-10.6	3.0	12.1	4.3	0.2	-8.8
O=C(CNC(=O)c1ccccc1Cl)NCCc1cccs1	·	-5.0	39.9*	8.2	-28.7	-3.4
O=C(NCc1ccc2c(c1)OCO2)C1CCN(c2ncccn2)CC1	2.4	0.5	6.6	7.9	-7.1	-6.4
COc1cccc(C2=CC(=O)C[C@H](c3ccc(Cl)cc3)C2)c1OC	·	21.7	1.7	2.7	-42.4	-18.4
CCn1c(SCc2nc(-c3ccc(OC)c(OC)c3)no2)nnc1-c1cccs1	-13.9	-10.7	17.4	45.2*	24.5	-7.7
Cc1ccccc1C(=O)NC1CCCCN(C)C1=O (stereo not given)	·	-0.3	1.2	·	·	·
CC(=O)NC(c1cccs1)c1cc(Cl)c2ccccc2c1O (stereo not given)	·	2.5	4.0	18.7	-10.3	-17.8
Cc1ccc2c(c1)C1CN(C)CCC1N2Sc1ccccc1[N+](=O)[O-] (stereo not given)	19.2	-1.7	40.2*	1.2	-21.0	-9.2
